How the values were obtained:
CEM-SS [1] = test: (§1) Concentration which results in 50% survival of uninfected untreated control CEM-SS cells (cytotoxicity of the compound); type: cell-based; details: Homo sapiens
[2] = system: Human immunodeficiency virus 1; test: Concentration which produces a 50% survival of HIV-1 infected cells relative to uninfected control C8166 cells; type: functional, organism-based; details: Human immunodeficiency virus 1, C8166
[3] = Selectivity index was determined in C8166 cells; type: functional
Procedure, shortened: (§2)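 C8166 CD4+ T-cell line (HTLV-I genome, only tat expressed) acutely infected with lymphocytotropic HIV-1 IIIB. […] Read-out is HIV-p24 antigen in supernatants. AZT positive control was run at the same time. SI = IC50/EC50.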

[4] = Selectivity index was determined in CEM-SS cells; type: functional
Procedure, shortened: (§3)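 CEM-SS T4 lymphocytes infected with wild-type HIV-1. Protection from virus-induced cell death is scored against an AZT-treated positive control run under identical conditions. […] SI = IC50/EC50.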

C8166 [5] = test: (§4) Concentration which results in 50% survival of uninfected untreated control C8166 cells (cytotoxicity of the compound); type: cell-based; details: Homo sapiens
Procedure, shortened: (§5)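 Toxicity in uninfected C8166 cells by MTT reduction to formazan, read spectrophotometrically.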

NIH3T3 [6] = test: Cytotoxicity against 3T3 fibroblasts (3T3F) murine cell line (O.D.=0.131+/-0.014); type: functional; details: Mus musculus, read-out: TC50 (the source's name)
Mus musculus [7] = test: Area under curve was determined after oral administration in mice; type: ADME, organism-based; details: in vivo
Procedure, shortened: (§6)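 Mice dosed at 20 mg/kg, either subcutaneously or orally; plasma drug level measured by HPLC with an internal standard; n = 3 per point. Cmax and tmax read from the concentration-time curves. Clearance assumes complete subcutaneous absorption. Elimination t1/2, Vd and AUC derived from plasma curves. Relative oral bioavailability computed as oral AUC over subcutaneous AUC.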

Mus musculus [8] = test: Area under curve was determined after subcutaneous administration of a dose of 20 mg/kg in mice; type: ADME, organism-based; design: dose 20 mg/kg, route subcutaneous; details: in vivo, sc; procedure, shortened: as §6
Mus musculus [9] = test: Volume distribution was determined after subcutaneous administration of a dose of 20 mg/kg in mice; type: ADME, organism-based; design: dose 20 mg/kg, route subcutaneous; details: in vivo, sc; procedure, shortened: as §6
[10] = Half life period was determined after oral administration in mice; type: ADME, organism-based; details: mouse, in vivo; procedure, shortened: as §6
[11] = Half life period was determined after subcutaneous administration of a dose of 20 mg/kg in mice; type: ADME, organism-based; design: dose 20 mg/kg, route subcutaneous; details: mouse, in vivo, sc; procedure, shortened: as §6
[12] = Subcutaneous absorption was determined fter subcutaneous administration of a dose of 20 mg/kg in mice; type: ADME, organism-based; design: dose 20 mg/kg, route subcutaneous; details: mouse, in vivo, sc; procedure, shortened: as §6
C8166 [13] = test: Synergistic antiviral activity with AZT (DDI), against HIV-IIIB in C8166 cells (combination index in association with DDI); type: functional, cell-based; details: Homo sapiens
Procedure, shortened: (§7)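 C8166 cells infected with HIV-IIIB and treated with compound combined with AZT (or DDI). Combination index calculated by the Chou-Talalay multiple drug effect analysis under both mutually exclusive and mutually nonexclusive assumptions.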

C8166 [14] = test: as §4; type: functional, cell-based; details: Homo sapiens; procedure, shortened: as §5
C8166 [15] = test: Antiviral activity alone against HIV-IIIB in C8166 cells; type: functional, cell-based; details: Homo sapiens; procedure, shortened: as §2
C8166 [16] = test: Concentration which produces a 50% survival of HIV-1 infected cells relative to uninfected control C8166 cell (in vitro anti-HIV activity); type: functional, cell-based; details: Homo sapiens
C8166 [17] = test: Synergistic antiviral activity of AZT (DDI) with the compound, against HIV-IIIB in C8166 cells (combination index in association with DDI); type: functional, cell-based; details: Homo sapiens; procedure, shortened: as §7
Daudi [18] = test: Cytotoxicity against Daudi Human(DH) cell line (O.D.=0.129+/-0.018); type: functional; details: read-out: TC50 (the source's name)
[19] = system: Human immunodeficiency virus 1; test: Inhibition of HIV-1-p24 antigen production in monocyte-macrophages (in vitro anti-HIV-1 activity); type: functional, organism-based
Procedure, shortened: (§8)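 Macrophages from adherent PBMC (10^6/mL, RPMI-1640 with 20% heat-inactivated FCS), 10^5 per well, >95% pure, infected with monocytotropic HTLV-III Ba-L. Antiviral activity read 14 days after infection. […] SI = IC50/EC50. AZT control run in parallel.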

NSO = test: Cytotoxicity against NSO murine cell line (O.D.=0.125+/-0.015); type: functional; details: Mus musculus, read-out: TC50 (the source's name)
[20] = molecular target: T1, Human immunodeficiency virus type 1 reverse transcriptase (Human immunodeficiency virus 1, UniProt Q72547); test: Inhibition of HIV-1 Mutant HIV-1 RT enzymes containing the single amino acid substitution […]
[21] = molecular target: Human immunodeficiency virus type 1 reverse transcriptase (Human immunodeficiency virus 1, UniProt Q72547, V106A); test: Inhibition of HIV-1 Mutant HIV-1 RT enzymes containing the single amino acid substitution V106A
[22] = molecular target: Human immunodeficiency virus type 1 reverse transcriptase (Human immunodeficiency virus 1, UniProt Q72547, Y181I); test: Inhibition of HIV-1 Mutant HIV-1 RT enzymes containing the single amino acid substitution Y181I
[23] = molecular target: Human immunodeficiency virus type 1 reverse transcriptase (Human immunodeficiency virus 1, UniProt Q72547, Y188L); test: Inhibition of HIV-1 Mutant HIV-1 RT enzymes containing the single amino acid substitution Y188L
[24] = molecular target: T1, Human immunodeficiency virus type 1 reverse transcriptase; test: Inhibition of HIV-1 wild-type RT
[25] = system: Human immunodeficiency virus 1; test: Inhibition of HIV-1-p24 antigen production in monocyte-macrophages (cytotoxicity of the compound); type: organism-based; procedure, shortened: as §8
[26] = Cytotoxicity against normal human lymphocytes(HL) (O.D.=0.114+/-0.01); type: functional; details: read-out: TC50 (the source's name)
[27] = Bioavailability was determined after subcutaneous administration of a dose of 20 mg/kg in mice; type: ADME, organism-based; details: mouse, in vivo, po, in the assay text read “oral” for “subcutaneous”; procedure, shortened: as §6
Murine cell line = test: cytotoxicity on 3T3 fibroblasts (3T3F) murine cell line (O.D.=0.131+/-0.014); type: functional; details: Mus musculus, read-out: TC50 (the source's name)
CEM-SS [28] = test: Concentration which produces a 50% survival of HIV-1 infected cells relative to uninfected control CEM-SS cells (in vitro anti-HIV activity); type: functional, cell-based; details: Homo sapiens; procedure, shortened: as §3
CEM-SS [29] = test: as §1; type: functional, cell-based; details: Homo sapiens, read-out: IC50 (the source's name)
Daudi [30] = test: cytotoxicity on Daudi Human(DH) cell line (O.D.=0.129+/-0.018); type: functional; details: read-out: TC50 (the source's name)
Mus musculus [31] = species on record: Mus musculus; test: cytotoxicity on NSO murine cell line (O.D.=0.125+/-0.015); type: functional; details: read-out: TC50 (the source's name)
[32] = cytotoxicity on normal human lymphocytes(HL) (O.D.=0.114+/-0.01); type: functional; details: read-out: TC50 (the source's name)
[33] = Selectivity index (IC50/EC50) was determined in C8166 cells; type: functional
[34] = Selectivity index (IC50/EC50) was determined in CEM-SS cells; type: functional
Procedure, shortened: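 CEM-SS (T4 lymphocyte) cells infected with wild-type HIV-1 were scored for protection from virus-induced cell death. […] SI = IC50/EC50. An AZT-treated positive control was run in parallel under identical conditions.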

[35] = molecular target: Human immunodeficiency virus type 1 reverse transcriptase (Human immunodeficiency virus 1, UniProt Q72547, K103N); test: Inhibition of HIV-1 Mutant HIV-1 RT enzymes containing the single amino acid substitution K103N
NIH3T3 [36] = test: Cytotoxicity on 3T3 fibroblasts (3T3F) murine cell line (O.D.=0.131+/-0.014); type: functional; details: Mus musculus, read-out: TC50 (the source's name)
C8166 [37] = test: Synergistic antiviral activity with AZT (DDI), against HIV-IIIB in C8166 cells; type: functional, cell-based; details: Homo sapiens; procedure, shortened: as §7
C8166 [38] = test: Synergistic antiviral activity of AZT (DDI) with the compound, against HIV-IIIB in C8166 cells; type: functional, cell-based; details: Homo sapiens; procedure, shortened: as §7
Daudi [39] = test: Cytotoxicity on Daudi Human(DH) cell line (O.D.=0.129+/-0.018); type: functional; details: read-out: TC50 (the source's name)
Mus musculus [40] = species on record: Mus musculus; test: Cytotoxicity on NSO murine cell line (O.D.=0.125+/-0.015); type: functional; details: read-out: TC50 (the source's name)
Homo sapiens = species on record: Homo sapiens; test: Cytotoxicity on normal human lymphocytes(HL) (O.D.=0.114+/-0.01); type: functional; details: read-out: TC50 (the source's name)

Compound	EC50 [2] [nM]	IC50 (C8166 [14]) [nM]	EC50 (C8166 [15]) [nM]	Ki [20] [nM]	Ki [21] [nM]	Ki [22] [nM]	Ki [23] [nM]	Ki [24] [nM]	EC50 (CEM-SS [28]) [nM]	CC50 (CEM-SS [29]) [nM]	SI [33]	SI [34]	Ki [35] [nM]	other results
Cc1cn([C@H]2C[C@H](N=[N+]=[N-])[C@@H](CO)O2)c(=O)[nH]c1=O [ZIDOVUDINE]	400													IC50 (CEM-SS [1]): > 1000 nM; SI [3]: >250; SI [4]: 526; IC50 (C8166 [5]): > 100000 nM
O=C(NNc1nc2ccccc2n2cccc12)c1cnccn1		18000	450	300	800	2500	1800	190						CC50 (NIH3T3 [6]): 880000 nM; AUC (Mus musculus [7]): 21.7 nM hr-1 ml-1; AUC (Mus musculus [8]): 48.7 nM hr-1 ml-1; Vd (Mus musculus [9]): 3 L/kg; half-life [10]: 1.4 h; half-life [11]: 1.5 h; Tmax [12]: 2 h; EC50 (C8166 [13]): 140 nM; EC50 (C8166 [16]): 400 nM; EC50 (C8166 [17]): 98 nM; CC50 (Daudi [18]): 860000 nM; EC50 [19]: 200 nM; CC50 (NSO): 870000 nM; IC50 [25]: 25000 nM; CC50 [26]: 870000 nM; bioavailability [27]: 45%
O=c1c2cccn2c2ccc(Cl)cc2n1CCNC(=S)Nc1ccc(Br)cn1	61	7000		160	20	240	900	20	1.8	> 2000	123	>1080	150	CC50 (Murine cell line): 980000 nM; CC50 (Daudi [30]): 960000 nM; CC50 (Mus musculus [31]): 970000 nM; CC50 [32]: 970000 nM
O=c1c2cccn2c2ncccc2n1CCNC(=S)Nc1ccc(Br)cn1	124	11000	124	95	50	400	130	9	5.2	> 2000	89	>380	250	CC50 (NIH3T3 [36]): 690000 nM; EC50 (C8166 [37]): 50 nM; EC50 (C8166 [38]): 15 nM; CC50 (Daudi [39]): 690000 nM; CC50 (Mus musculus [40]): 700000 nM; CC50 (Homo sapiens): 680000 nM
